This passage reports Activity results from ChEMBL document CHEMBL5038571, “Design and Synthesis of EZH2-Based PROTACs to Degrade the PRC2 Complex for Targeting the Noncatalytic Activity of EZH2” (J Med Chem, 2021).

Activity calls are given as the source filed them. No cut-off for these calls is given here.

Assay [1] relates to WSUDLCL2. As to the kind of experiment: Upregulation of TXINP mRNA expression in human WSUDLCL2 cells at 1 uM incubated for 48 hrs by qRT-PCR analysis. The class given is functional, cell-based. Put shortly: (§1)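 WSU-DLCL-2 or Pfeiffer cells treated 48 h. Trizol RNA extraction, reverse transcription, SYBR qPCR (95 °C 30 s; 40 cycles of 95 °C 6 s, 60 °C 20 s). mRNA normalized to DMSO-treated cells; mean ± SD of three independent experiments, t-test.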

Assay [2] addresses T1, Protein cereblon/Histone-lysine N-methyltransferase EZH2 (Homo sapiens) (UniProt Q15910+Q96SW2). Kind of assay: PROTAC activity at CRBN E3 ligase/EZH2 in PRC2 complex in human WSUDLCL2 cells assessed as downregulation of SUZ12 expression at 1 uM pretreated with EPZ6438 for 4 hrs followed by compound addition and measured after 48 hrs by Western blot analysis. Type of assay: cell-based. The essentials: (§2)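 WSU-DLCL-2 cells pretreated 4 h with the named inhibitor, then compound added and incubated a further 48 h. EZH2, SUZ12, EED and RbAp48 measured by western blot (nitrocellulose transfer, skim-milk block, primary antibody overnight at 4 °C, chemiluminescent detection).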

Assay [3] concerns the target Polycomb protein SUZ12 (Homo sapiens) (UniProt Q15022). Kind of assay: Binding affinity to SUZ12 in human WSUDLCL2 cells assessed as thermal stability by measuring shift in temperature at 60 uM pretreated with proteasome inhibitor MG132 for 1 hr followed by compound addition incubated for 2 hrs by cellular thermal shift based Western blot analysis. Type of assay: cell-based. Put shortly: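 Cellular thermal shift: cells suspended at 1.5 × 10⁶/mL and pretreated with MG-132 (5 μM, 1 h), then given 60 μM compound for 2 h with a DMSO control. Cells were lysed in RIPA with cocktail for 1 h. Supernatant aliquots were heated 6 min at 45, 48, 51, 54, 57 and 60 °C and centrifuged 15 min. Soluble protein was immunoblotted; bands quantified by densitometry; three independent experiments.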

The subject of assay [4] is A549. Kind of assay: Downregulation of ARL6IP mRNA expression in human A549 cells at 10 uM incubated for 48 hrs by qRT-PCR analysis. Type of assay: functional, cell-based. Put shortly: (§3)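 Cells treated 48 h. Total RNA extracted with Trizol, reverse-transcribed, and SYBR RT-qPCR run: 95 °C 30 s, then 40 cycles of 95 °C 6 s and 60 °C 20 s. mRNA normalized to the DMSO-treated group. Mean SD of three independent experiments, t-test versus DMSO.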

The test system of assay [5] is Pfeiffer. As to the kind of experiment: Upregulation of ADRB2 mRNA expression in human Pfeiffer cells at 1 uM incubated for 48 hrs by qRT-PCR analysis. The class given is functional, cell-based. The essentials: as §1
In assay [6] the target is T1, Protein cereblon/Histone-lysine N-methyltransferase EZH2 (Homo sapiens). Kind of assay: PROTAC activity at CRBN E3 ligase/EZH2 in PRC2 complex in human WSUDLCL2 cells assessed as downregulation of EED expression at 1 uM pretreated with GSK126 for 4 hrs followed by compound addition and measured after 48 hrs by Western blot analysis. The class given is cell-based. Put shortly: as §2

Assay [7] has the same target. As to the kind of experiment: PROTAC activity at CRBN E3 ligase/EZH2 in PRC2 complex in human SK-OV-3 cells assessed as induction of EED degradation by measuring reduction in EED protein level at 1 uM incubated for 48 hrs by Western blot analysis. Type of assay: cell-based. Put shortly: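 Cells cultured in DMEM or RPMI 1640 with 10% FBS and 1% penicillin-streptomycin, 37 °C, 5% CO2; exposed to 1 μM compound for 48 h. Lysates run on SDS-PAGE and transferred to nitrocellulose. Blocked 2 h in 5% skim milk, primary antibody overnight at 4 °C, then secondary antibody. Chemiluminescent detection of PRC2 subunits and H3K27me3.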

Assay [8] concerns WSUDLCL2. Kind of assay: Upregulation of TNFRSF21 mRNA expression in human WSUDLCL2 cells at 1 uM incubated for 48 hrs by qRT-PCR analysis. The class given is functional, cell-based. The essentials: as §1
Assay [9] addresses T1, Protein cereblon/Histone-lysine N-methyltransferase EZH2 (Homo sapiens). Kind of assay: PROTAC activity at CRBN E3 ligase/EZH2 in PRC2 complex in human WSUDLCL2 cells assessed as reduction in H3K27me3 protein level at 1 uM measured after 48 to 72 hrs by Western blot analysis. Type of assay: cell-based. Particulars: time 48-72 hrs.
Assay [10] has the same target. Kind of assay: PROTAC activity at CRBN E3 ligase/EZH2 in PRC2 complex in human DU-145 cells assessed as induction of EZH2 degradation by measuring reduction in EZH2 protein level at 1 uM incubated for 48 hrs by Western blot analysis. Type of assay: cell-based. The essentials:
(§4)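 Cancer cell lines exposed to 1 μM compound for 48 h. Lysates immunoblotted (SDS-PAGE, nitrocellulose, 5% milk block, primary antibody overnight at 4 °C) for EZH2, SUZ12, EED, RbAp48 and H3K27me3. Bands quantified by densitometry and normalized to GAPDH.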

For assay [11] the target is unchanged. As to the kind of experiment: PROTAC activity at CRBN E3 ligase/EZH2 in PRC2 complex in human WSUDLCL2 cells assessed as induction of RbAp48 degradation by measuring reduction in RbAp48 protein level at 1 uM measured after 48 to 72 hrs by Western blot analysis. Type of assay: cell-based. The following applies: time 48-72 hrs.
Assay [12] shares this target. Kind of assay: PROTAC activity at CRBN E3 ligase/EZH2 in PRC2 complex in human WSUDLCL2 cells assessed as increase in EZH2 ubiquitination at 1 uM measured after 48 hrs by co-immunoprecipitation assay. The class given is cell-based. The essentials: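 WSU-DLCL-2 cells treated with 1 μM compound for 48 h and lysed in RIPA buffer. Lysates incubated with antibodies overnight at 4 °C, then 3 h with Protein G agarose beads at 4 °C. Proteins eluted in IP buffer and ubiquitination of the target probed by immunoblot.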

Assay [13] deals with WSUDLCL2. As to the kind of experiment: Effect on Histone H3 methylation in human WSUDLCL2 cells assessed as reduction in H3K9me3 levels at upto 10 uM incubated for 48 hrs by Western blot analysis. Type of assay: functional, cell-based. Particulars: dose microM <=10, time 48.0 hrs. Put shortly:
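Lysates run on SDS-PAGE and transferred to nitrocellulose. Membranes blocked with 5% skim milk for 2 h, primary antibody applied overnight at 4 °C, then secondary antibody and chemiluminescent detection of histone H3 methylation marks.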

Assay [14] has as its system Pfeiffer. As to the kind of experiment: Upregulation of CDKN2A mRNA expression in human Pfeiffer cells at 1 uM incubated for 48 hrs by qRT-PCR analysis. Type of assay: functional, cell-based. Put shortly: as §1
The subject of assay [15] is A549. As to the kind of experiment: Downregulation of CEP76 mRNA expression in human A549 cells at 10 uM incubated for 48 hrs by qRT-PCR analysis. The class given is functional, cell-based. Put shortly: as §3
Assay [16] has as its target T1, Protein cereblon/Histone-lysine N-methyltransferase EZH2 (Homo sapiens). Kind of assay: PROTAC activity at CRBN E3 ligase/EZH2 in PRC2 complex in human WSUDLCL2 cells assessed as induction of EZH2 degradation at 1 uM incubated for 48 hrs by Western blot analysis relative to control. Type of assay: cell-based. The essentials:
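WSU-DLCL-2 cells exposed to 1 μM compound for 48 h, with DMSO-treated cells as control. Bands quantified by densitometry and normalized to GAPDH. Mean SD from three independent experiments, t-test versus DMSO.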

For assay [17] the target is unchanged. As to the kind of experiment: PROTAC activity at CRBN E3 ligase/EZH2 in PRC2 complex in human WSUDLCL2 cells assessed as downregulation of SUZ12 expression at 1 uM pretreated with EED226 for 4 hrs followed by compound addition and measured after 48 hrs by Western blot analysis. The class given is cell-based. Put shortly:
as §2

The target is the same in assay [18]. Kind of assay: PROTAC activity at CRBN E3 ligase/EZH2 in PRC2 complex in human LNCaP cells assessed as induction of EED degradation by measuring reduction in EED protein level at 1 uM incubated for 48 hrs by Western blot analysis. Type of assay: cell-based. Put shortly:
as §4

T1 sequence (Q15910 whole entry, looked up): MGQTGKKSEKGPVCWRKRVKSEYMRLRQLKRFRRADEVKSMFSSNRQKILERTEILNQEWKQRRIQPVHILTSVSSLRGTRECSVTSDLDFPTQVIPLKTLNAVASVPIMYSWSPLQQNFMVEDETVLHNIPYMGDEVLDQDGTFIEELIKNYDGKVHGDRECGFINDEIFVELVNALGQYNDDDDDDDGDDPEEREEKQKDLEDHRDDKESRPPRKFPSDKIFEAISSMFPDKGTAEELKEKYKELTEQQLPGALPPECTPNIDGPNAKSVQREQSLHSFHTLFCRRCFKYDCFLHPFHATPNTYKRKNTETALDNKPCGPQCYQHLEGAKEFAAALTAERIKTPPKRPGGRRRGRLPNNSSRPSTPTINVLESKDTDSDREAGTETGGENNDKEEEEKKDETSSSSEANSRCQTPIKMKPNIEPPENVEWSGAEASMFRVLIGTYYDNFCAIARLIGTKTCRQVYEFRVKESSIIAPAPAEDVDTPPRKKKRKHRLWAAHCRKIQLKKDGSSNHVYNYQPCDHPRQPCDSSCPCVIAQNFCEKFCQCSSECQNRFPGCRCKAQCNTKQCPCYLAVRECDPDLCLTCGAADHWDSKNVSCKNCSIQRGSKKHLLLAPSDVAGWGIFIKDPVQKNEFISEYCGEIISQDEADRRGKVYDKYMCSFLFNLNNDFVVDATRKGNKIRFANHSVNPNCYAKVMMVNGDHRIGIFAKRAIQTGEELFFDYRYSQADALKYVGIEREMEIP
T1 sequence (Q96SW2 whole entry, looked up): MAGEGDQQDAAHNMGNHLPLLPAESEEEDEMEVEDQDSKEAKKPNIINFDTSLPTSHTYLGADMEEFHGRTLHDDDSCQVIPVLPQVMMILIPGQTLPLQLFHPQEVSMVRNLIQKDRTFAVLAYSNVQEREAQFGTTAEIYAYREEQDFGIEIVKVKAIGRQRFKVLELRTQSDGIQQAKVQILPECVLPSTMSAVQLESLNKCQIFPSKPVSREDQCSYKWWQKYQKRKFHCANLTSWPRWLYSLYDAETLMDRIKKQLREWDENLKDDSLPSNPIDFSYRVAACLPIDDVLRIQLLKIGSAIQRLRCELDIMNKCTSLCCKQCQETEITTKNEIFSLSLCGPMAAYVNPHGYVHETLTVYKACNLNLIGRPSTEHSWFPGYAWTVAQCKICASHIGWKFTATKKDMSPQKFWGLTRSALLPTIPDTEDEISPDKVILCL
Sequence of Polycomb protein SUZ12 (Homo sapiens) (Q15022 whole entry): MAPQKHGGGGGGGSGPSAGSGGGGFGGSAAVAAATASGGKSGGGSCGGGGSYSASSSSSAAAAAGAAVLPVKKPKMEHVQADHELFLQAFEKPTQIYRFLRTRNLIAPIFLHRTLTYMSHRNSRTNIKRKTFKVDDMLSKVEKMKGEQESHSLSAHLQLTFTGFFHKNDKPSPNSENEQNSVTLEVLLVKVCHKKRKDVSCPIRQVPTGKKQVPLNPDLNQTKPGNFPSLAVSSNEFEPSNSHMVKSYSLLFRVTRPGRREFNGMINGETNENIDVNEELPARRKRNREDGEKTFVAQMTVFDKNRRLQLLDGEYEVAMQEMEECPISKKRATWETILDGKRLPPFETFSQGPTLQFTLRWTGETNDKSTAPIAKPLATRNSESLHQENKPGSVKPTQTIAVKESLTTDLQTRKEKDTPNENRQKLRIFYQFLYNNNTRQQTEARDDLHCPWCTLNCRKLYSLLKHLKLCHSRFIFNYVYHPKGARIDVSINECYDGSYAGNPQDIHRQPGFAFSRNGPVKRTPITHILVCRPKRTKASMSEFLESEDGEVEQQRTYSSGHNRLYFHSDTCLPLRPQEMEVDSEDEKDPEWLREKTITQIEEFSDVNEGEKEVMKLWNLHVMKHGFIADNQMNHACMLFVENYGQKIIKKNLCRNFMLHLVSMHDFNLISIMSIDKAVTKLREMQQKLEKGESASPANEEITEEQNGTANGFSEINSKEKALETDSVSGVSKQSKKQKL

As to `CCN(c1cc(-c2ccc(CN3CCN(CCCCCCCOc4cccc5c4C(=O)N(C4CCC(=O)NC4=O)C5=O)CC3)cc2)cc(C(=O)NCc2c(C)cc(C)[nH]c2=O)c1C)C1CCOCC1` (stereo not drawn), the outcome (in the assay on WSUDLCL2 [1]; in assay [2]; in assay [3]; in [6]; with WSUDLCL2 [13]; with Pfeiffer [14]) was inactive. The result (with A549 [4]; in the assay on Pfeiffer [5]; in assay [7]; in the assay with WSUDLCL2 [8]; in [9]; in assay [10]) was Active. In addition, the outcome (in assay [11]; in assay [12]; with A549 [15]; in assay [17]; in assay [18]) was Active. Moreover, the Activity in [16] worked out at 72%.
